Test results published in ChEMBL document CHEMBL1806382, “Special ergolines efficiently inhibit the chemokine receptor CXCR3 in blood” (Bioorg Med Chem Lett, 2011).

Legend:
[1] = target: T1, C-X-C chemokine receptor type 3 (Homo sapiens, UniProt P49682); experiment: Displacement of radiolabeled CXCL11 from human CXCR3 expressed in CHO cells by scintillation proximity assay; type: cell-based
T1 sequence (P49682 whole entry): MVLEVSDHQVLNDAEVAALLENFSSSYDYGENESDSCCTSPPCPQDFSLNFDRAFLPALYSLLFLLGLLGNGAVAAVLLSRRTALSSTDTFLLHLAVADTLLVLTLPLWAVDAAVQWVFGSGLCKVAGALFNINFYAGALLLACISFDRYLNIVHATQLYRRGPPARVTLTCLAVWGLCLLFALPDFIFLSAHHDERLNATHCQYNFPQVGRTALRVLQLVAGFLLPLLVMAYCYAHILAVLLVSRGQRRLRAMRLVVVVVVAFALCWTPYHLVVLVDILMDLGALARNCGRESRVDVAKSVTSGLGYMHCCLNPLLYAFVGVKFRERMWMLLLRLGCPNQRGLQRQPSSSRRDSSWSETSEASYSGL

[2] = target: T1, C-X-C chemokine receptor type 3; experiment: Antagonist activity at human CXCR3 expressed in mouse L1.2 cells assessed as inhibition of ITAC-induced calcium mobilization by FLIPR assay; type: functional, cell-based
[3] = target: T2, C-X-C chemokine receptor type 3 (Mus musculus, UniProt O88410); experiment: Antagonist activity at mouse CXCR3 expressed in mouse L1.2 cells assessed as inhibition of ITAC-induced calcium mobilization by FLIPR assay; type: functional, cell-based
T2 sequence (O88410 whole entry): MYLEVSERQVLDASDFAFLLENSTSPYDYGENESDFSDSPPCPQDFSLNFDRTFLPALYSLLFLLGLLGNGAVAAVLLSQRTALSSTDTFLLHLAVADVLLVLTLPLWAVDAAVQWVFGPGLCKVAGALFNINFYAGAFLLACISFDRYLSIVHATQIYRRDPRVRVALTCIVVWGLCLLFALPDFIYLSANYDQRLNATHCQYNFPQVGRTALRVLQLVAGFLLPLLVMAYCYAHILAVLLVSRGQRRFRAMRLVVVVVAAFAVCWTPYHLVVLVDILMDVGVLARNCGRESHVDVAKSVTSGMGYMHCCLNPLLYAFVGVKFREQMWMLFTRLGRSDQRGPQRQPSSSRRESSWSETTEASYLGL

[4] = target: T3, C-X-C chemokine receptor type 3 (Rattus norvegicus, UniProt Q9JII9); experiment: Ex vivo receptor occupancy of CXCR3 in rat blood assessed as inhibition of ITAC binding after 1 hr by flow cytometry
T3 sequence (Q9JII9 whole entry): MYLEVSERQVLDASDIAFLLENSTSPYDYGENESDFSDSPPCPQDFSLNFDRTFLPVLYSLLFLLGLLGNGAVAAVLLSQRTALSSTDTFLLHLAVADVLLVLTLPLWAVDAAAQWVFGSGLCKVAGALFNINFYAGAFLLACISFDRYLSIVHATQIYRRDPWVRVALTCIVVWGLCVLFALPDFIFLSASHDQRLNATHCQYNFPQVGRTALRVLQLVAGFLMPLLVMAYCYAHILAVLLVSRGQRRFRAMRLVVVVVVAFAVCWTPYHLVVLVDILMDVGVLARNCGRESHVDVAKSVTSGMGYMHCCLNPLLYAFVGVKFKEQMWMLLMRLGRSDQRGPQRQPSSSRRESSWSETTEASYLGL
How it was run: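 Blood samples were pre-incubated with inhibitor, then I-TAC was added and incubation continued for 1 h at 37 °C. Samples were stained with fluorescence-labelled anti-CXCR3 antibodies, and lymphocyte fluorescence was read by flow cytometry. Restoration of anti-CXCR3 staining was compared with samples not given I-TAC. IC50 is the concentration giving 50% inhibition of I-TAC binding to CXCR3.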

Structure (SMILES) | IC50 [1] [nM] | IC50 [2] [nM] | IC50 [3] [nM] | IC50 [4] [nM]
NC(=O)[C@@H]1C=C2c3cccc4[nH]cc(c34)C[C@H]2N(C(=O)Nc2ccccc2)C1 | > 10000 | – | – | –
CCNC(=O)[C@@H]1C=C2c3cccc4[nH]cc(c34)C[C@H]2N(C(=O)Nc2ccccc2)C1 | 379 | 71 | 90 | –
CN(C)C(=O)[C@@H]1C=C2c3cccc4[nH]cc(c34)C[C@H]2N(C(=O)Nc2ccccc2)C1 | 28 | 10 | 10 | –
COCCN(CCOC)C(=O)[C@@H]1C=C2c3cccc4[nH]cc(c34)C[C@H]2N(C(=O)Nc2ccccc2)C1 | 305 | 187 | 437 | –
CN(CCO)C(=O)[C@@H]1C=C2c3cccc4[nH]cc(c34)C[C@H]2N(C(=O)Nc2ccccc2)C1 | 66 | 12 | 9 | –
O=C([C@@H]1C=C2c3cccc4[nH]cc(c34)C[C@H]2N(C(=O)Nc2ccccc2)C1)N1CCC1 | – | – | 14 | –
O=C([C@@H]1C=C2c3cccc4[nH]cc(c34)C[C@H]2N(C(=O)Nc2ccccc2)C1)N1CCCCCC1 | 81 | 14 | 13 | –
O=C([C@@H]1C=C2c3cccc4[nH]cc(c34)C[C@H]2N(C(=O)Nc2ccccc2)C1)N1CC=CC1 | 17 | 3 | 3 | –
O=C([C@@H]1C=C2c3cccc4[nH]cc(c34)C[C@H]2N(C(=O)Nc2ccccc2)C1)N1C=CCCC1 | 12 | 4 | 2 | –
O=C([C@@H]1C=C2c3cccc4[nH]cc(c34)C[C@H]2N(C(=O)Nc2ccccc2)C1)N1CCNCC1 | 1010 | 457 | 1730 | –
O=C1CN(C(=O)[C@@H]2C=C3c4cccc5[nH]cc(c45)C[C@H]3N(C(=O)Nc3ccccc3)C2)CCN1 | 255 | 74 | – | –
CN1CCN(C(=O)[C@@H]2C=C3c4cccc5[nH]cc(c45)C[C@H]3N(C(=O)Nc3ccccc3)C2)CC1 | 131 | 83 | 112 | –
CC(=O)N1CCN(C(=O)[C@@H]2C=C3c4cccc5[nH]cc(c45)C[C@H]3N(C(=O)Nc3ccccc3)C2)CC1 | 825 | 286 | – | –
O=C([C@@H]1C=C2c3cccc4[nH]cc(c34)C[C@H]2N(C(=O)Nc2ccccc2)C1)N1CCOCC1 | 22 | – | 12 | –
CC1CN(C(=O)[C@@H]2C=C3c4cccc5[nH]cc(c45)C[C@H]3N(C(=O)Nc3ccccc3)C2)CC(C)O1 (stereo partly drawn) | 1160 | 216 | – | –
O=C([C@@H]1C=C2c3cccc4[nH]cc(c34)C[C@H]2N(C(=O)Nc2ccccc2)C1)N1CCS(=O)(=O)CC1 | 400 | 67 | 534 | –
O=C([C@@H]1C=C2c3cccc4[nH]cc(c34)C[C@H]2N(C(=O)Nc2ccccc2)C1)N1CC[C@@H](O)[C@@H](O)C1 | 50 | 200 | 40 | –
O=C([C@@H]1C=C2c3cccc4[nH]cc(c34)C[C@H]2N(C(=O)Nc2ccccc2)C1)N1CC[C@@H](O)C1 | 61 | 22 | – | –
O=C([C@@H]1C=C2c3cccc4[nH]cc(c34)C[C@H]2N(C(=O)Nc2ccccc2)C1)N1CC[C@H](O)C1 | 47 | 12 | 19 | –
O=C([C@@H]1C=C2c3cccc4[nH]cc(c34)C[C@H]2N(C(=O)Nc2ccccc2F)C1)N1CCCC1 | – | – | 16 | –
O=C([C@@H]1C=C2c3cccc4[nH]cc(c34)C[C@H]2N(C(=O)Nc2cccc(F)c2)C1)N1CCCC1 | 4 | 3 | 2 | –
O=C([C@@H]1C=C2c3cccc4[nH]cc(c34)C[C@H]2N(C(=O)Nc2ccc(F)cc2)C1)N1CCCC1 | 7 | 4 | 4 | –
COc1ccccc1NC(=O)N1C[C@H](C(=O)N2CCCC2)C=C2c3cccc4[nH]cc(c34)C[C@H]21 | 523 | 60 | – | –
COc1cccc(NC(=O)N2C[C@H](C(=O)N3CCCC3)C=C3c4cccc5[nH]cc(c45)C[C@H]32)c1 | 278 | 27 | 74 | –

Structure (SMILES) | IC50 [1] [nM] | IC50 [2] [nM] | IC50 [3] [nM] | IC50 [4] [nM]
COc1ccc(NC(=O)N2C[C@H](C(=O)N3CCCC3)C=C3c4cccc5[nH]cc(c45)C[C@H]32)cc1 | 393 | 89 | – | –
CN(C)Cc1ccccc1NC(=O)N1C[C@H](C(=O)N2CCCC2)C=C2c3cccc4[nH]cc(c34)C[C@H]21 | – | > 10000 | – | –
CN(C)Cc1cccc(NC(=O)N2C[C@H](C(=O)N3CCCC3)C=C3c4cccc5[nH]cc(c45)C[C@H]32)c1 | – | 6200 | – | –
CN(C)Cc1ccc(NC(=O)N2C[C@H](C(=O)N3CCCC3)C=C3c4cccc5[nH]cc(c45)C[C@H]32)cc1 | – | 5400 | – | –
O=C([C@@H]1C=C2c3cccc4[nH]cc(c34)C[C@H]2N(C(=O)Nc2ccsc2)C1)N1CCCC1 | 26 | 7 | 11 | –
O=C([C@@H]1C=C2c3cccc4[nH]cc(c34)C[C@H]2N(C(=O)Nc2cccs2)C1)N1CCCC1 | 37 | 8 | 10 | –
O=C([C@@H]1C=C2c3cccc4[nH]cc(c34)C[C@H]2N(C(=O)Nc2cc[nH]c2)C1)N1CCCC1 | > 10000 | > 10000 | – | –
O=C([C@@H]1C=C2c3cccc4[nH]cc(c34)C[C@H]2N(C(=O)NC2CCCC2)C1)N1CCCC1 | 160 | 73 | 81 | –
O=C([C@@H]1C=C2c3cccc4[nH]cc(c34)C[C@H]2N(C(=O)NC2CCCCC2)C1)N1CCCC1 | 24 | 11 | 31 | –
O=C([C@@H]1C=C2c3cccc4[nH]cc(c34)C[C@H]2N(C(=O)NC2CCCCCC2)C1)N1CCCC1 | 28 | 14 | 16 | –
O=C([C@@H]1C=C2c3cccc4[nH]cc(c34)C[C@H]2N(C(=O)NC2CCC(O)CC2)C1)N1CCCC1 (stereo partly drawn) | > 10000 | 9480 | – | –
CNC(=O)N1C[C@H](C(=O)N2CCCC2)C=C2c3cccc4[nH]cc(c34)C[C@H]21 | > 10000 | > 10000 | – | –
CN(C)CCCNC(=O)N1C[C@H](C(=O)N2CCCC2)C=C2c3cccc4[nH]cc(c34)C[C@H]21 | – | > 10000 | – | –
O=C([C@@H]1C=C2c3cccc4[nH]cc(c34)C[C@H]2N(C(=O)NCc2ccccc2)C1)N1CCCC1 | 2200 | 2200 | – | –
O=C([C@@H]1C=C2c3cccc4[nH]cc(c34)C[C@H]2N(C(=O)NCc2ccco2)C1)N1CCCC1 | 2600 | 10000 | – | –
O=C([C@@H]1C=C2c3cccc4[nH]cc(c34)C[C@H]2N(C(=O)c2ccccc2)C1)N1CCCC1 | > 10000 | 6120 | – | –
O=C([C@@H]1C=C2c3cccc4[nH]cc(c34)C[C@H]2N(C(=O)Cc2ccccc2)C1)N1CCCC1 | 427 | 170 | – | –
CC(C)OC(=O)Cn1cc2c3c(cccc31)C1=C[C@@H](C(=O)N3CCCC3)CN(C(=O)Nc3ccccc3)[C@@H]1C2 | – | – | 53 | –
O=C([C@@H]1C=C2c3cccc4c3c(cn4CCN3CCCC3)C[C@H]2N(C(=O)Nc2ccccc2)C1)N1CCCC1 | 3 | 3 | 2 | 14
O=C([C@@H]1C=C2c3cccc4c3c(cn4CCN3CCCCC3)C[C@H]2N(C(=O)Nc2ccccc2)C1)N1CCCC1 | 2 | 5 | 3 | 16
CN1CCN(CCn2cc3c4c(cccc42)C2=C[C@@H](C(=O)N4CCCC4)CN(C(=O)Nc4ccccc4)[C@@H]2C3)CC1 | 5 | 5 | 3 | 23
O=C([C@@H]1C=C2c3cccc4c3c(cn4CCN3CCOCC3)C[C@H]2N(C(=O)Nc2ccccc2)C1)N1CCCC1 | 24 | 8 | 5 | 40
CCN(CC)C(=O)[C@@H]1C=C2c3cccc4[nH]cc(c34)C[C@H]2N(C(=O)Nc2ccccc2)C1 | 51 | – | – | –
